The source made the active and inactive calls. The rule behind the calls is not given here.

In assay [1] the test system is MDA-MB-231. In words: Antiproliferative activity against human MDA-MB-231 cells after 24 hrs by MTT assay. The assay is classed as functional, cell-based. (Tetrazolium assays rely on reduction of a dye to a coloured formazan, in cell work by metabolically active cells.)
For assay [2], the system named is MDA-MB-231. In words: Antiproliferative activity against human MDA-MB-231 cells after 24 hrs by MTT assay relative to control. Type of assay: functional. The procedure, abridged: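 MDA-MB-231 cells kept in DMEM with 10% FBS at 37°C, 5% CO2. Seeded at 5×10^3 cells/well and left 24 h, then exposed to compounds at 0.078-10 µM for 24 h. 0.1% DMSO served as the vehicle control. MTT added for 4 h, formazan dissolved in DMSO, absorbance read at 570 nm. IC50 derived. Each run in triplicate, repeated at least three times.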

In assay [3] the target is T1, Glutaminase kidney isoform, mitochondrial (Homo sapiens, UniProt O94925).
T1 sequence (O94925 whole entry): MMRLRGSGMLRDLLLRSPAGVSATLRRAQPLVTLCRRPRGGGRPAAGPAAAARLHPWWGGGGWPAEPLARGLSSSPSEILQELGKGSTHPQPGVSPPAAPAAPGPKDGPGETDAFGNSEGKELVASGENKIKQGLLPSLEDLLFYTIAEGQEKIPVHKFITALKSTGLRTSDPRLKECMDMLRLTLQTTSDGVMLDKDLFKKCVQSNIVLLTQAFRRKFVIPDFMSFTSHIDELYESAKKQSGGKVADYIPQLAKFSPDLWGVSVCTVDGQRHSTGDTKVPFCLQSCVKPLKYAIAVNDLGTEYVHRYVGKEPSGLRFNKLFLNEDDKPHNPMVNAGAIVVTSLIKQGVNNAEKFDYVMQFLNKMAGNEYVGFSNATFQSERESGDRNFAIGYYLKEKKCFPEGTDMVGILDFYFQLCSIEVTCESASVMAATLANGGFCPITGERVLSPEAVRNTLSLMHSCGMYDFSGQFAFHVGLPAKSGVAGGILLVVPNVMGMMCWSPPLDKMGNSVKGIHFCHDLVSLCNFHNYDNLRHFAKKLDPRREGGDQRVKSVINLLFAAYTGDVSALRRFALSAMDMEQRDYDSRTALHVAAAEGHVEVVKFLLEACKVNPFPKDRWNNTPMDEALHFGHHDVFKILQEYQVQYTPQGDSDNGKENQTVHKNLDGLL
In words: Inhibition of human GLS1. The procedure, abridged:
(§1)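 Human GLS1 hydrolase activity measured with a commercial GLS1 inhibitor screening kit, following the manufacturer's protocol. Single-point screening was run at 10 μM.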

The target in assay [4] is T2, Glutaminase kidney isoform, mitochondrial (Homo sapiens) (UniProt O94925).
T2 sequence (whole entry): T1 sequence (O94925 whole entry)
In words: Inhibition of human GLS1 at 10 uM relative to control. The procedure, abridged:
as §1

Assay [5] has as its system MDA-MB-231. In words: Inhibition of colony formation in human MDA-MB-231 cells at 160 to 640 nM treated for 24 hrs and incubated for 2 weeks by crystal violet staining based assay. Type of assay: functional, cell-based. The settings on record: dose 160-640 nM. The procedure, abridged: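 MDA-MB-231 cells seeded at 1000 per well and left 24 h. Treated with DMSO vehicle or compound for 24 h, then grown two weeks with medium changed twice weekly. Colonies fixed in 4% paraformaldehyde and stained with 0.05% crystal violet. Result expressed as % of vehicle. n = 4.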

For assay [6], the system named is MDA-MB-231. In words: Induction of apoptosis in human MDA-MB-231 cells assessed as viable cells at 160 nM incubated for 12 hrs by annexin V-FITC/PI based flow cytometric analysis (reference value: 98.1%). The assay is classed as functional. Conditions: read-out: Activity. The procedure, abridged: (§2)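 Cells exposed to compound or 0.1% DMSO for 12 h at 37°C, then resuspended in PBS at 1×10^5 cells/mL. Stained with annexin V-FITC and PI for 20 min at room temperature in the dark, then analysed by flow cytometry. Quadrant percentages reported: lower right early apoptotic, upper right late apoptotic. n = 4, mean ± SD.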
(In general: In flow cytometry, cells or beads pass a laser one at a time.)

Assay [7] concerns MDA-MB-231. In words: Induction of apoptosis in human MDA-MB-231 cells assessed as early apoptotic cells at 160 nM incubated for 12 hrs by annexin V-FITC/PI based flow cytometric analysis (reference value: 1.2%). The assay is classed as functional. The method in brief: as §2
Assay [8] has as its system MDA-MB-231. In words: Induction of apoptosis in human MDA-MB-231 cells assessed as late apoptotic cells at 160 nM incubated for 12 hrs by annexin V-FITC/PI based flow cytometric analysis (reference value: 0.7%). The assay is classed as functional. The procedure, abridged: as §2
The subject of assay [9] is MDA-MB-231. In words: Induction of apoptosis in human MDA-MB-231 cells assessed as necrotic cells at 160 nM incubated for 12 hrs by annexin V-FITC/PI based flow cytometric analysis (reference value: 0.1%). The assay is classed as functional. The procedure, abridged:
as §2

Assay [10] deals with MDA-MB-231. In words: Induction of apoptosis in human MDA-MB-231 cells assessed as late apoptotic cells at 320 nM incubated for 12 hrs by annexin V-FITC/PI based flow cytometric analysis (reference value: 0.7%). Type of assay: functional. The method in brief: as §2
The subject of assay [11] is MDA-MB-231. In words: Induction of apoptosis in human MDA-MB-231 cells assessed as late apoptotic cells at 640 nM incubated for 12 hrs by annexin V-FITC/PI based flow cytometric analysis (reference value: 0.7%). The assay is classed as functional. The procedure, abridged: as §2
Assay [12] has as its system MDA-MB-231. In words: Induction of apoptosis in human MDA-MB-231 cells assessed as necrotic cells at 640 nM incubated for 12 hrs by annexin V-FITC/PI based flow cytometric analysis (reference value: 0.1%). Type of assay: functional. The procedure, abridged: as §2
Assay [13] concerns MDA-MB-231. In words: Induction of apoptosis in human MDA-MB-231 cells assessed as increase in cleaved caspase-3 expression after 12 hrs by Western blotting analysis. Conditions: dose 160-640 nM. Type of assay: functional, cell-based. The procedure, abridged:
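MDA-MB-231 cells exposed to graded concentrations or 0.1% DMSO; the methods state 24 h, the legend 12 h. Lysed in RIPA, 80 µg protein per lane on SDS-PAGE and transferred to PVDF. Probed overnight at 4°C for caspase-3, cleaved caspase-3, caspase-9 and cleaved caspase-9, with GAPDH as loading control. HRP secondaries, ECL detection, densitometry. n = 4.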
For orientation: In western blotting, separated proteins are transferred to a membrane and probed.

The target of assay [14] is T2, Glutaminase kidney isoform, mitochondrial (Homo sapiens). In words: Inhibition of GLS1 in human MDA-MB-231 cells assessed as reduction in glutamate production incubated for 12 hrs by Amplex red glutamic acid assay. Conditions: dose 40-640 nM. Type of assay: cell-based. The method in brief: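 MDA-MB-231 cells pre-cultured 24 h at 37°C, then given compound or 0.1% DMSO for a further 12 h. Cells washed in PBS and lysed in RIPA at 4°C. Glutamate in the lysate measured with an Amplex Red glutamic acid kit per the manufacturer's protocol.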

In assay [15] the test system is MDA-MB-231. In words: Antitumor activity against human MDA-MB-231 cells xenografted in BALB/c nude mouse assessed as reduction in tumor volume at 25 to 50 mg/kg, ip administered every 3 days for 4 weeks. Type of assay: functional, organism-based. Conditions: dose 25-50 mg/kg. The method in brief:
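Nude mice given 3×10^6 MDA-MB-231 cells in 200 µL PBS, injected subcutaneously into the right flank. Once tumors reached about 100 mm³, mice were randomized into four groups. Dosing was 25 or 50 mg/kg i.p. every three days for four weeks. Tumor volume, tumor weight and body weight were followed. n = 6, mean ± SD.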

Assay [16] concerns MDA-MB-231. In words: Potency index, ratio of WA IC50 to compound IC50 for antiproliferative activity against human MDA-MB-231 cells after 24 hrs by MTT assay. The assay is classed as functional. The method in brief:
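Ratio calculated from MTT IC50 values in MDA-MB-231 cells. Cells seeded at 5×10^3/well for 24 h, then treated 24 h at 0.078-10 µM with 0.1% DMSO as vehicle. Absorbance read at 570 nm after 4 h MTT and DMSO solubilization. Triplicate wells, at least three repeats.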

Assay [17] has as its target T2, Glutaminase kidney isoform, mitochondrial (Homo sapiens). In words: Potency index, ratio of WA IC50 to compound IC50 for inhibition of human GLS1. The method in brief:
as §1

A word on the IC50: it is the concentration at which inhibition is half-maximal. The term inhibition denotes the share of the control response that was lost under treatment. With `CC(=O)O[C@H]1C=C([C@H](C)[C@H]2CC(C)=C(C)C(=O)O2)[C@@]2(C)CC[C@H]3[C@@H](C[C@H]4O[C@]45[C@@H](OC(=O)CCCC(=O)Nc4ccc(N6CCOCC6)c(F)c4)C=CC(=O)[C@]35C)[C@@]12O`, the Activity entry in the assay on MDA-MB-231 [1] is “Dose-Dependent Effect”; with MDA-MB-231 [7], 2.6%; in the assay with MDA-MB-231 [8] it was 1%; in the assay with MDA-MB-231 [9], 0.2%; in the assay on MDA-MB-231 [10], 2.9%; in the assay with MDA-MB-231 [11], 11.7%. Besides, the values for the Activity with MDA-MB-231 [12] and with MDA-MB-231 [13] were 0.1% and “Dose-Dependent Effect”, respectively. The IC50 in the assay on MDA-MB-231 [1] (MDA-MB-231, 24 h) turned out to be 320 nM; in assay [3] it was 1080 nM. Moreover, the “inhibition (INH)” value in the assay with MDA-MB-231 [2] was 95.2%. Further, the figures for the inhibition in [4] and in assay [14] were 87.2% and “Dose-Dependent Effect”, respectively. Also, the inhibition result in the assay with MDA-MB-231 [5] is “Active”. The viability at 0.16 µM in the assay with MDA-MB-231 [6] was found to be 96.3%. Besides, the result with MDA-MB-231 [15] was Active. Also, the “Ratio IC50” value (in the assay on MDA-MB-231 [16]; in assay [17]) was 20 each time.
